In ChEMBL document CHEMBL1124552 (J Med Chem, 1989):
Values joined by “and” are separate entries in the source; they are usually repeats but may differ in a detail not shown here. Equal values may be shown once.

Legend:
[1] = Average half life period was determined; type: ADME
[2] = Half life period was determined; type: ADME; details: rat
[3] = Second order rate constant for Alkylation reaction by the compound (17 mM) at temperature 37 degrees C with 1 M lutidine at pH 7.4 in the presence of 10 mol equiv of sodium thiosulfate; type: functional
How it was run: (§1)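 Run by 31P NMR in 1 M lutidine (D2O), "pH" 7.4 (corrected meter reading), 37 °C, with 10 mol equiv sodium thiosulfate as trapping agent. Overlapping A, B and C resonances were resolved by least-squares fitting to three Lorentzians or by Lorentz–Gauss resolution enhancement. This gave concentration–time estimates, from which k1 and k2 were derived.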

[4] = Second order rate constant for Alkylation reaction by the compound (17 mM) at temperature 27 degrees C with 1 M lutidine at pH 7.4 in the presence of 10 mol equiv of 2-mercaptoethanol; type: functional
How it was run: (§2)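 Decomposition followed over time by 31P NMR in 1 M lutidine buffer made with D2O, "pH" 7.4 (meter reading plus 0.4 unit for the deuterium isotope effect), with 2-mercaptoethanol as trapping agent. Concentrations of species A, B and C were tracked against time, and k1 (first alkylation) and k2 (second alkylation) were derived from them.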

[5] = Half life period for first alkylation reaction was determined; type: ADME
How it was run: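 Half-life derived from the k1 value (first alkylation, i.e. mustard disappearance), measured by 31P NMR in 1 M lutidine, "pH" 7.4, 37 °C, with trapping agent.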

[6] = First order rate constant for Alkylation reaction by the compound (17 mM) at temperature 37 degrees C with 1 M lutidine at pH 7.4 in the presence of 10 mol equiv of sodium thiosulfate; type: functional; how it was run: as §1
[7] = First order rate constant for Alkylation reaction by the compound (11 mM) at temperature 20 degrees C with 1 M lutidine at pH 7.4 in the presence of 63 mol equiv of 2-mercaptoethanol; type: functional; how it was run: as §2
[8] = First order rate constant for Alkylation reaction by the compound (17 mM) at temperature 20 degrees C with 1 M lutidine at […] in the presence of 10 mol equiv of 2-mercaptoethanol; type: functional
[9] = Second order rate constant for Alkylation reaction by the compound (11 mM) at temperature 20 degrees C with 1 M lutidine at pH 7.4 in the presence of 63 mol equiv of 2-mercaptoethanol; type: functional; how it was run: as §2
[10] = Second order rate constant for Alkylation reaction by the compound (17 mM) at temperature 47 degrees C with 1 M lutidine at pH 7.4 in the presence of 10 mol equiv of 2-mercaptoethanol; type: functional; how it was run: as §2
[11] = First order rate constant for Alkylation reaction by the compound (17 mM) at temperature 47 degrees C with 1 M lutidine at pH 7.4 in the presence of 10 mol equiv of 2-mercaptoethanol; type: functional; how it was run: as §2
[12] = First order rate constant for Alkylation reaction by the compound (17 mM) at temperature 27 degrees C with 1 M lutidine at pH 7.4 in the presence of 10 mol equiv of 2-mercaptoethanol; type: functional; how it was run: as §2
[13] = Pka value at 20 degrees C
How it was run: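 31P NMR chemical shift recorded in unbuffered water as a function of solution pH at 20 °C. The shift versus pH data were fitted to the Henderson–Hasselbalch equation to give the pKa.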

[14] = First order rate constant for Alkylation reaction by the compound (17 mM) at temperature 37 degrees C with 1 M lutidine at pH 7.4 in the presence of 10 mol equiv of 2-mercaptoethanol; type: functional; how it was run: as §2
[15] = Second order rate constant for Alkylation reaction by the compound (17 mM) at temperature 37 degrees C with 1 M lutidine at pH 7.4 in the presence of 10 mol equiv of 2-mercaptoethanol; type: functional; how it was run: as §2

SMILES	half-life [1] [h]	half-life [2] [h]	K2 [3]	K2 [4]	T1/2 [5]	K1 [6]	K1 [7]	K1 [8]	K2 [9]	K2 [10]	K1 [11]	K1 [12]	Pka [13]	K1 [14]	K2 [15]
O=P1(NCCCl)OCCC(O)N1CCCl (stereo unspecified) [ALDOIFOSFAMIDE]	0.733	1													
OC1CCOP(NCCCl)N1CCCl (trans isomer)	1.03														
O=P(O)(NCCCl)NCCCl [PALIFOSFAMIDE]			4.29 10e-3 min-1	1.14 10e-3 min-1	1.28 h and 2.85 h	8.29 10e-3 min-1	1.07 10e-3 min-1	1.2 10e-3 min-1	0.63 10e-3 min-1	20 10e-3 min-1	34.3 10e-3 min-1	2.36 10e-3 min-1	4.28	9.03 10e-3 min-1	4.05 10e-3 min-1
